What was measured:
Type in all cases: functional
Rhizoctonia solani = assay: Antifungal activity against Rhizoctonia solani assessed as fungicidal activity at 200 mg/L (beneficial crop - cucumber)
How it was run: (§1)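 In vivo preventive test on cucumber as host plant.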

[1] = tested on: Pseudoperonospora cubensis; assay: Antifungal activity against Pseudoperonospora cubensis assessed as fungicidal activity at 200 mg/L (beneficial crop - cucumber); how it was run: as §1
Podosphaera fuliginea = assay: Antifungal activity against Podosphaera fuliginea assessed as fungicidal activity at 200 mg/L (beneficial crop - cucumber); how it was run: as §1
Botrytis cinerea = assay: Antifungal activity against Botryotinia fuckeliana assessed as fungicidal activity at 200 mg/L (beneficial crop - cucumber); how it was run: as §1

Compound | inhibition at 200 µg/mL (Rhizoctonia solani) [%] | inhibition at 200 µg/mL [1] [%] | inhibition at 200 µg/mL (Podosphaera fuliginea) [%] | inhibition at 200 µg/mL (Botrytis cinerea) [%]
CO/C=C(/C(=O)OC)c1ccccc1COc1ccc(C(=O)/C=C/c2c(F)cccc2Cl)cc1 | 0 | 67 | 0 | 0
CO/C=C(/C(=O)OC)c1ccccc1COc1cccc(C(=O)/C=C/c2ccc(Cl)cc2)c1 | 0 | 100 | 96 | 0
CO/C=C(/C(=O)OC)c1ccccc1COc1ccccc1C(=O)/C=C/c1ccc(Br)cc1 | 0 | 0 | 0 | 0
CO/C=C(/C(=O)OC)c1ccccc1COc1ccc(Cl)cc1C(=O)/C=C/c1ccccc1Cl | 0 | 0 | 0 | 0
CO/C=C(/C(=O)OC)c1ccccc1COc1cccc(C(=O)/C=C/c2ccccc2Br)c1 | 31 | 100 | 59 | 0
CO/C=C(/C(=O)OC)c1ccccc1COc1ccc(C(=O)/C=C/c2cccc(Br)c2)cc1 | 0 | 56 | 0 | 0
CO/C=C(/C(=O)OC)c1ccccc1COc1ccc(C(=O)/C=C/c2cccc(OC)c2)cc1 | 20 | 86 | 0 | 0
CO/C=C(/C(=O)OC)c1ccccc1COc1ccccc1C(=O)/C=C/c1cccc(Br)c1 | 0 | 78 | 0 | 0
CO/C=C(/C(=O)OC)c1ccccc1COc1cccc(C(=O)/C=C/c2cccc(C)c2)c1 | 0 | 81 | 0 | 0
CO/C=C(/C(=O)OC)c1ccccc1COc1cccc(C(=O)/C=C/c2ccc(F)cc2)c1 | 0 | 97 | 31 | 0
CO/C=C(/C(=O)OC)c1ccccc1COc1ccc(C(=O)/C=C/c2cccc(F)c2)cc1 | 0 | 97 | 0 | 0
CO/C=C(/C(=O)OC)c1ccccc1COc1cccc(C(=O)/C=C/c2c(F)cccc2Cl)c1 | 0 | 97 | 13 | 0
CO/C=C(/C(=O)OC)c1ccccc1COc1ccc(C(=O)/C=C/c2ccc(Cl)c(Cl)c2)cc1 | 37 | 33 | 67 | 0
CO/C=C(/C(=O)OC)c1ccccc1COc1ccc(C(=O)/C=C/c2ccc(F)cc2)cc1 | 23 | 100 | 0 | 0
CO/C=C(/C(=O)OC)c1ccccc1COc1ccc(C)cc1C(=O)/C=C/c1ccc(Cl)cc1 | 0 | 89 | 0 | 0
CO/C=C(/C(=O)OC)c1ccccc1COc1cccc(C(=O)/C=C/c2ccc(C(C)(C)C)cc2)c1 | 0 | 28 | 78 | 0
CO/C=C(/C(=O)OC)c1ccccc1COc1ccc(C(=O)/C=C/c2ccc(OC)c(OC)c2)cc1 | 0 | 11 | 0 | 0
CO/C=C(/C(=O)OC)c1ccccc1COc1ccccc1C(=O)/C=C/c1cccc(Cl)c1 | 0 | 39 | 0 | 0
CO/C=C(/C(=O)OC)c1ccccc1COc1cccc(C(=O)/C=C/c2ccccc2)c1 | 0 | 96 | 0 | 0
CO/C=C(/C(=O)OC)c1ccccc1COc1ccc(C(=O)/C=C/c2cccs2)cc1 | 0 | 0 | 0 | 0
CO/C=C(/C(=O)OC)c1ccccc1COc1ccc(C(=O)/C=C/c2ccc(C)cc2)cc1 | 38 | 75 | 0 | 0
CO/C=C(/C(=O)OC)c1ccccc1COc1ccc(C(=O)/C=C/c2ccccc2Br)cc1 | 21 | 83 | 67 | 0
CO/C=C(/C(=O)OC)c1ccccc1COc1ccc(Cl)cc1C(=O)/C=C/c1ccc(OC)cc1 | 0 | 0 | 0 | 0

Compound | inhibition at 200 µg/mL (Rhizoctonia solani) [%] | inhibition at 200 µg/mL [1] [%] | inhibition at 200 µg/mL (Podosphaera fuliginea) [%] | inhibition at 200 µg/mL (Botrytis cinerea) [%]
CO/C=C(/C(=O)OC)c1ccccc1COc1ccc(C(=O)/C=C/c2ccc(Cl)cc2Cl)cc1 | 27 | 67 | 78 | 0
CO/C=C(/C(=O)OC)c1ccccc1COc1ccc(C(=O)/C=C/c2ccccc2)cc1 | 0 | 0 | 0 | 0
CO/C=C(/C(=O)OC)c1ccccc1COc1cccc(C(=O)/C=C/c2ccc(C)cc2)c1 | 0 | 100 | 97 | 0
CO/C=C(/C(=O)OC)c1ccccc1COc1cccc(C(=O)/C=C/c2ccc(N(C)C)cc2)c1 | 32 | 0 | 0 | 0
CO/C=C(/C(=O)OC)c1ccccc1COc1cccc(C(=O)/C=C/c2cccc(Cl)c2)c1 | 0 | 33 | 30 | 0
CO/C=C(/C(=O)OC)c1ccccc1COc1cccc(C(=O)/C=C/c2ccco2)c1 | 0 | 0 | 0 | 16
CO/C=C(/C(=O)OC)c1ccccc1COc1ccc(Cl)cc1C(=O)/C=C/c1ccc(C)cc1 | 0 | 0 | 0 | 0
CO/C=C(/C(=O)OC)c1ccccc1COc1cccc(C(=O)/C=C/c2cccc(F)c2)c1 | 36 | 0 | 0 | 10
CO/C=C(/C(=O)OC)c1ccccc1COc1ccccc1C(=O)/C=C/c1ccc(OC)cc1 | 0 | 0 | 0 | 0
CCOc1ccc(/C=C/C(=O)c2cccc(OCc3ccccc3/C(=C\OC)C(=O)OC)c2)cc1 | 0 | 33 | 0 | 0
CO/C=C(/C(=O)OC)c1ccccc1COc1ccc(C(=O)/C=C/c2ccc(Br)cc2)cc1 | 0 | 56 | 0 | 0
CO/C=C(/C(=O)OC)c1ccccc1COc1cccc(C(=O)/C=C/c2ccccc2F)c1 | 38 | 0 | 0 | 0
CO/C=C(/C(=O)OC)c1ccccc1COc1ccc(C(=O)/C=C/c2ccc(C(C)(C)C)cc2)cc1 | 0 | 22 | 67 | 0
CO/C=C(/C(=O)OC)c1ccccc1COc1cccc(C(=O)/C=C/c2ccc(Br)cc2)c1 | 0 | 94 | 45 | 0
CO/C=C(/C(=O)OC)c1ccccc1COc1ccc(C(=O)/C=C/c2cccc(C)c2)cc1 | 0 | 47 | 0 | 0
CO/C=C(/C(=O)OC)c1ccccc1COc1ccc(Cl)cc1C(=O)/C=C/c1ccccc1 | 0 | 0 | 0 | 0
CO/C=C(/C(=O)OC)c1ccccc1COc1ccc(C(=O)/C=C/c2ccccc2Cl)cc1 | 0 | 100 | 0 | 0
CO/C=C(/C(=O)OC)c1ccccc1COc1ccccc1C(=O)/C=C/c1ccc(C)c(C)c1 | 0 | 0 | 0 | 0
CO/C=C(/C(=O)OC)c1ccccc1COc1ccc(C(=O)/C=C/c2ccc(C)c(C)c2)cc1 | 0 | 67 | 30 | 0
CO/C=C(/C(=O)OC)c1ccccc1COc1ccc(Cl)cc1C(=O)/C=C/c1ccc(Cl)cc1 | 0 | 0 | 86 | 21
CCOc1ccc(/C=C/C(=O)c2ccc(OCc3ccccc3/C(=C\OC)C(=O)OC)cc2)cc1 | 0 | 59 | 0 | 0
CO/C=C(/C(=O)OC)c1ccccc1COc1ccccc1C(=O)/C=C/c1cccc(OC)c1 | 0 | 61 | 0 | 11
CCc1ccc(/C=C/C(=O)c2cccc(OCc3ccccc3/C(=C\OC)C(=O)OC)c2)cc1 | 0 | 100 | 78 | 0
